Assay results reported in publication PMC11261775 (eBioMedicine, 2024).

Tests used:
[1] = test system: prostate cancer cells (C4-2, CWR22Rv1, PC-3, DU145); assay: Cell viability assay, AR-positive and AR-negative prostate cancer cells; format: cell-based; details: 48 h treatment
Outline: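 Cells were seeded in 96-well plates in multiple wells and allowed to adhere. They were then exposed for 48 h to graded concentrations of test compound, nano vehicle (Se nanoparticles without peptide) or free peptide. CCK-8 reagent was added for 2 h, then absorbance was read at 450 nm. Data were normalised to the untreated group and given as mean ± SD.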

[2] = Biodistribution by fluorescence imaging; format: in vivo, mice; details: rhodamine-labeled drug, i.p., PC-3 xenograft models, 0-72 h
Outline: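 Tumour-bearing mice received rhodamine B-labelled test compound i.p., with injections timed to give exposures of 0, 12, 24, 48 and 72 h. Mice were then euthanised. Heart, liver, spleen, lungs and kidneys were excised and imaged at once on a small-animal in vivo fluorescence system. Distribution was scored by fluorescence intensity.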

[3] = test system: prostate cancer cells; assay: Wound healing and transwell invasion assays; format: cell-based; details: wound healing 24 h and 48 h; transwell 36 h
Outline: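 For wound healing, confluent PC3 and DU145 monolayers were scratched with a 200 μl tip and rinsed with PBS. Test compound was added in serum-free medium, and wounds were photographed at 24 h and 48 h.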

[4] = test system: NE1.3 and H660 cells; assay: Apoptosis detection by flow cytometry; format: cell-based; details: 24 h
Outline: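 NE1.3 cells were grown in medium with 10% androgen-removed FBS. H660 cells were grown in RPMI 1640 with 5% FBS, insulin, transferrin, selenite, hydrocortisone, β-estradiol and 4 mM final L-glutamine. Cells were seeded at 3 × 10⁵ cells/ml in 6-well plates and exposed for 24 h to test compound, untreated, nano vehicle or peptide controls. They were processed with an apoptosis detection kit per protocol and analysed on a FACSCalibur flow cytometer.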

[5] = test system: p53; assay: Immunoblotting of p53 and downstream proteins; format: cell-based; details: C4-2 and CWR22Rv1 cells, 1μM
Outline: (§1)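 Drug treatment lasted 24 h unless otherwise stated. Cells were PBS-washed, lysed, and lysates spun at 13,000×g for 15 min at 4 °C, then BCA-quantified and boiled 5 min. Equal protein was run on 6–10% Tris-glycine SDS-PAGE and transferred to PVDF. Membranes were blocked 1 h in 5% milk, incubated with primary antibody (in 3% BSA/TBST) overnight at 4 °C, then secondary antibody 1 h at room temperature. Detection was by ECL.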

[6] = test system: prostate cancer cells; assay: Cell internalization by confocal microscopy and flow cytometer; format: cell-based; details: 500 nM rhodamine-labeled drug
Outline: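 C4-2 cells were incubated with 500 nM rhodamine-labelled test compound, and nuclei were stained with DAPI. Imaging was by confocal microscopy, with identical excitation wavelength and detector gain for all images.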

[7] = test system: PC-3 xenografts; assay: PC-3 xenograft mouse model; format: in vivo, BALB/c nude mice
Outline: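 Twenty-five male 4-week-old BALB/c nude mice were randomised into 5 groups of 5 and received 8 × 10⁶ PC-3 cells s.c. into the right shoulder. Dosing began once tumours reached about 200 mm³, about 3 weeks later. Mice received PBS, peptide control, nano vehicle, test compound or a reference inhibitor at 5 mg/kg i.p. every other day for 18 days. Volume was calculated as length × width²/2. Tumours and organs went to H&E, Ki-67 and TUNEL staining. Mean ± SD, t-test.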

[8] = target: CBP (Homo sapiens, UniProt Q92793); assay: Immunoblotting of CBP in prostate cancer cells; format: cell-based; details: immunoblot
Chain of CBP (Q92793 whole entry): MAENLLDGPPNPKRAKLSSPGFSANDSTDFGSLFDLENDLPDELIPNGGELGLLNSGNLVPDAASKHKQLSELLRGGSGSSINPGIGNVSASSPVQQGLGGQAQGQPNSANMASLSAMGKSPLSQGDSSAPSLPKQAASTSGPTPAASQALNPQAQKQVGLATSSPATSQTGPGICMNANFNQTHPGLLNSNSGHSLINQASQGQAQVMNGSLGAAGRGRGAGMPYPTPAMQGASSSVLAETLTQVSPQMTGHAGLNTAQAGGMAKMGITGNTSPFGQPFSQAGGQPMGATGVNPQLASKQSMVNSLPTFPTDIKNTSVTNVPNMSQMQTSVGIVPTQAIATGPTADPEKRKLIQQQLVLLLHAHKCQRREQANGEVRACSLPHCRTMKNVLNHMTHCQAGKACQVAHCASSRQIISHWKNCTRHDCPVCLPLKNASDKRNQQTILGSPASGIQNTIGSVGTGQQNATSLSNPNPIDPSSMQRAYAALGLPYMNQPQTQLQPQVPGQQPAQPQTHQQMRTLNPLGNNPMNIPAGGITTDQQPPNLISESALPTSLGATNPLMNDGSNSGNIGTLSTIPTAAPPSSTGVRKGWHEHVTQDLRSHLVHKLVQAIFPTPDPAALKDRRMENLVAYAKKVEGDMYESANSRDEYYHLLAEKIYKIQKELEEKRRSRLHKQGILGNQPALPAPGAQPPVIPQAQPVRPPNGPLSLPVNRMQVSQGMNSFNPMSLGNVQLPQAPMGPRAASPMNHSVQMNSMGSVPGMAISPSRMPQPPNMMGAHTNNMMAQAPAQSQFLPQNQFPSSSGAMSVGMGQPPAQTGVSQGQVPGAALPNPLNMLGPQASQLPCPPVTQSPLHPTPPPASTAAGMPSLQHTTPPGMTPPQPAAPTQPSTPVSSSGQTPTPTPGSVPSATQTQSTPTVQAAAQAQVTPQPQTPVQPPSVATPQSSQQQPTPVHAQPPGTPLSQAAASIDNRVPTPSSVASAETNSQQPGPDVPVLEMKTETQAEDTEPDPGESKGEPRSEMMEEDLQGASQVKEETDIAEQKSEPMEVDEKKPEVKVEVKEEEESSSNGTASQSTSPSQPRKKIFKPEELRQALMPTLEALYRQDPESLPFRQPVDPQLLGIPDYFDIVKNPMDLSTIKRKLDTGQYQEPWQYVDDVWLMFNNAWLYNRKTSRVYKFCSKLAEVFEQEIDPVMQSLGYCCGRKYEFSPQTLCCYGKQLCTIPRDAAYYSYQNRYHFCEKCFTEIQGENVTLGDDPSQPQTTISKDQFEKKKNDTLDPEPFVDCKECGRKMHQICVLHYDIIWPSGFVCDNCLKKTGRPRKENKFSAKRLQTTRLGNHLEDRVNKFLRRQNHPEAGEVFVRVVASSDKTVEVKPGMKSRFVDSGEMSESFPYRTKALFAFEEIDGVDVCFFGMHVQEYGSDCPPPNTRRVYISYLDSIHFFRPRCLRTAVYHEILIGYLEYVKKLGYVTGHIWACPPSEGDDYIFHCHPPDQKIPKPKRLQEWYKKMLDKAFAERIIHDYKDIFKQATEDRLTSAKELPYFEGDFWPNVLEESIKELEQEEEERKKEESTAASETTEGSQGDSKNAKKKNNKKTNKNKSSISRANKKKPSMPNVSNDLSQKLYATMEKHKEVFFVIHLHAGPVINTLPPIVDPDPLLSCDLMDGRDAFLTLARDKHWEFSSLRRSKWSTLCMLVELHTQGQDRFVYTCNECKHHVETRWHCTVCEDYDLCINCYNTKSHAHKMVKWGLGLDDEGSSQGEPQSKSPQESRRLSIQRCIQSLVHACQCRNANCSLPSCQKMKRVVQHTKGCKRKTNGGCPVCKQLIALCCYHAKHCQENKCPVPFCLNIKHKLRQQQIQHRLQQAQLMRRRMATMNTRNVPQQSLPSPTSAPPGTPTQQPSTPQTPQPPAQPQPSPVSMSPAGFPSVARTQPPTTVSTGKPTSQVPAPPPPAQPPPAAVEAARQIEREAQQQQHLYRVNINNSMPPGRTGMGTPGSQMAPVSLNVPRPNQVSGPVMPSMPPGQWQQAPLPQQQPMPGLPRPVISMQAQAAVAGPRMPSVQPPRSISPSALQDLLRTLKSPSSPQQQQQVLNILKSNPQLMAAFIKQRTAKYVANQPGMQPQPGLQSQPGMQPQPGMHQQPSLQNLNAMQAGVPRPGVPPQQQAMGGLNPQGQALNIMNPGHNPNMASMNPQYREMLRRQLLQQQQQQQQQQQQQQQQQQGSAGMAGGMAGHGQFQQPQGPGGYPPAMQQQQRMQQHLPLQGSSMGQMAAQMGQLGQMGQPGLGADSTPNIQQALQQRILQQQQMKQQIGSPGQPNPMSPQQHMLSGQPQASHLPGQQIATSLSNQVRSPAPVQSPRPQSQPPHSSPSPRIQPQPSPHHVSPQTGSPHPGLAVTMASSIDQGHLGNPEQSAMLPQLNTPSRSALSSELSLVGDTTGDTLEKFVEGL
Outline: as §1

[9] = test system: C4-2 and PC-3 cells; assay: Apoptosis detection by flow cytometry; format: cell-based, human; details: high concentrations, 24 h
Outline: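 Cells were plated at 3 × 10⁵ cells/ml in 6-well plates. Treatment ran 24 h with test compound alongside untreated, nano vehicle and free peptide controls. Cells were harvested, stained with an apoptosis detection kit per its protocol and analysed on a FACSCalibur flow cytometer.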

[10] = target: p300/MDM2 binding in 293T cells (Homo sapiens, UniProt Q00987+Q09472); assay: Co-immunoprecipitation of p300 and MDM2; format: cell-based; details: 293T cells transfected with HA-p300 or Flag-MDM2
Outline: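 293T cells were transfected with HA-p300 or Flag-MDM2 plasmids. They were lysed 15 min on ice in IP buffer with protease and phosphatase inhibitors, then spun at 13,000×g for 15 min at 4 °C. Supernatants were incubated with anti-HA agarose beads for 12 h at 4 °C, with or without test compound. Beads were washed, boiled 5 min in loading buffer and analysed by Western blot.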

[11] = target: p300 (Homo sapiens, UniProt Q09472); assay: Immunoblotting of p300 degradation in prostate cancer cells; format: cell-based; details: for p300 degradation in prostate cancer cells: immunoblot, 24 h
Chain of p300 (Q09472 whole entry): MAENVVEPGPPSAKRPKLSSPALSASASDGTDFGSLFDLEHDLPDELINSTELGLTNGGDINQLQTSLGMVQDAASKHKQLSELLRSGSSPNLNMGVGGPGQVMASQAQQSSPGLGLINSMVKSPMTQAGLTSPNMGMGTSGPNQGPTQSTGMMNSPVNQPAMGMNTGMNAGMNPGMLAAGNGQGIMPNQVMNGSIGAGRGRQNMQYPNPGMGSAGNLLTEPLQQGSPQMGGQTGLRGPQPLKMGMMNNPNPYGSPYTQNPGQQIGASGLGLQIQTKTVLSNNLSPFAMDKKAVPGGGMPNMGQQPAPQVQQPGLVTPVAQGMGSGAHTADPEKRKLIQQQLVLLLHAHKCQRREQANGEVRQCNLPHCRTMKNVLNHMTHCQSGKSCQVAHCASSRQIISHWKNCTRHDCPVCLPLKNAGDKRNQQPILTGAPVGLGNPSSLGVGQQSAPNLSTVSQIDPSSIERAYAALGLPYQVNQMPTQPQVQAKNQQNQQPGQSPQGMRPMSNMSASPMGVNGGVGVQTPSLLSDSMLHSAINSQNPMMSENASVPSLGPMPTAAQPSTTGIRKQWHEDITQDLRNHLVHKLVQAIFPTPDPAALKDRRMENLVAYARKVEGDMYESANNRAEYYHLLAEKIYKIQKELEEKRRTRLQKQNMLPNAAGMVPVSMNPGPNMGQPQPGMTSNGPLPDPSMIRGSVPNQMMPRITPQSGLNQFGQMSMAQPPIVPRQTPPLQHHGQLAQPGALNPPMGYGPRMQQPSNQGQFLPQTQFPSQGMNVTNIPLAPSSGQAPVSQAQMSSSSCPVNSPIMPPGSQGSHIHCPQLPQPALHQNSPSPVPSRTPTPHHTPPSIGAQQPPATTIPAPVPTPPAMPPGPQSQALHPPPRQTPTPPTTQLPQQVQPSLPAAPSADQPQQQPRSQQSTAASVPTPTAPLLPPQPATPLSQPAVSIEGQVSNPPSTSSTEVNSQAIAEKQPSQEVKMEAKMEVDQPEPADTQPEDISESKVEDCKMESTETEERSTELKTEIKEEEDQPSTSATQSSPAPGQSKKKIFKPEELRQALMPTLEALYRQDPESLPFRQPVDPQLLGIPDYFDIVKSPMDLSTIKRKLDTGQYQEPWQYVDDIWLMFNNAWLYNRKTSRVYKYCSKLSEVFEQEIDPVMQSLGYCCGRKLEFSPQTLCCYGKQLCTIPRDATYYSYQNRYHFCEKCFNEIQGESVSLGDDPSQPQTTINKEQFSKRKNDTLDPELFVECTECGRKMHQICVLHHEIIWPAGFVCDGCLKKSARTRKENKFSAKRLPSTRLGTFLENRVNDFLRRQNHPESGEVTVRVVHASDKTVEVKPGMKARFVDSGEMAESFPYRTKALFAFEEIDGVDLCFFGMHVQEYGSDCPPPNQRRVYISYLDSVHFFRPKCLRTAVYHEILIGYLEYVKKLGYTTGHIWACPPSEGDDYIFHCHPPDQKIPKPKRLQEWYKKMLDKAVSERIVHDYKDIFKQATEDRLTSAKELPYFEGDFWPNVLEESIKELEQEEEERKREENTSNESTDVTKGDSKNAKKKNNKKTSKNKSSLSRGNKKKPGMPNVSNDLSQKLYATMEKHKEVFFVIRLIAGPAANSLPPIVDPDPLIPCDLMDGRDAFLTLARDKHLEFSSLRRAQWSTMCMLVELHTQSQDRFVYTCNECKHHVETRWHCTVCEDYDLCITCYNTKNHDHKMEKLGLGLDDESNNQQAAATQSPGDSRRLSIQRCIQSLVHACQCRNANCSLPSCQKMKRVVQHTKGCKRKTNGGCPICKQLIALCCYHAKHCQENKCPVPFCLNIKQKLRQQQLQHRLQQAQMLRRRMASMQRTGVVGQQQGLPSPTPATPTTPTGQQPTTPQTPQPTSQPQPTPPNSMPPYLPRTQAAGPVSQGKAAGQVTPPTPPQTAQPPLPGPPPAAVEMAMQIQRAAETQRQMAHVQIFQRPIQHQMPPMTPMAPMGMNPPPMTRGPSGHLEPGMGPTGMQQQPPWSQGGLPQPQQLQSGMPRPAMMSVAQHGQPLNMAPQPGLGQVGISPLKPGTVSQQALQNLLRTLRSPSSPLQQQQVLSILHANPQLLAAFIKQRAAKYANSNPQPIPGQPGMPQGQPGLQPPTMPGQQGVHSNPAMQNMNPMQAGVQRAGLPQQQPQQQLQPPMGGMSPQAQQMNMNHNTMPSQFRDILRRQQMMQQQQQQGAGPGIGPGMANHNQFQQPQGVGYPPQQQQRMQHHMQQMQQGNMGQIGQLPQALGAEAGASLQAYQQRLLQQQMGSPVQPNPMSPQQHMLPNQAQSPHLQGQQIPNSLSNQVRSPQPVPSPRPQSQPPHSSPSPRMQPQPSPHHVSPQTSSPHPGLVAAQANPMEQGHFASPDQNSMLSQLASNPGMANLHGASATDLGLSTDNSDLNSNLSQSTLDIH
Outline: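 AR-positive and AR-negative prostate cancer cells were exposed for 24 h to a range of concentrations of the test compound (Se-nanoparticle-loaded peptide PROTAC). Cells were PBS-washed three times before harvest and lysates were immunoblotted for p300. Secondary antibody was applied for 1 h at room temperature, with 3 × 5 min TBST washes. Detection was by ECL chemiluminescence.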

[12] = test system: prostate cancer cells (PC-3, DU145, C4-2, CWR22Rv1); assay: Colony formation assay; format: cell-based; details: 20 days treatment
Outline: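 Cells were plated in 6-well plates and allowed to attach for 48 h. They were then treated with graded concentrations of test compound for 20 days. Wells were PBS-washed, fixed 30 min in 4% paraformaldehyde and stained 30 min with 0.1% crystal violet. Colonies were counted from images.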

[13] = test system: CWR22Rv1 xenografts; assay: CWR22Rv1 xenograft mouse model; format: in vivo, BALB/c nude mice
Outline: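 Thirty-five male 4-week-old BALB/c nude mice were randomised into 7 groups of 5. Each received 6 × 10⁶ 22Rv1 cells mixed 1:1 with Matrigel, injected s.c. into the right shoulder. After tumours formed, dosing was i.p. every other day for 21 days, with reference agents also at 5 mg/kg. Volume was calculated as length × width²/2. Tumours went to H&E or IHC, scored as intensity (0–3) × positive-cell percentage grade (1–4).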

[14] = target: rhodamine-labeled peptide p300 PROTAC drug; assay: fluorescence polarisation

Q: Which “Toxicity in prostate cancer cells (cell viability)” value [1] does the source give for “CPWIWDGDNKDDNSTDGGGSGGGTSFEQFWAWLWP [free peptide control]” here?
A: Its value is “no toxicity”.

Q: Which Biodistribution [2] does the source give for “CPWIWDGDNKDDNSTDGGGSGGGTSFEQFWAWLWP [p300 PROTAC drug]” here?
A: The Biodistribution was “accumulated within the tumor”.

Q: And the Migration and invasion [3]?
A: Its Migration and invasion is “effectively inhibit the migration and invasion”.

Q: What about the “Apoptosis induction, NEPC cells” value [4] of the same substance?
A: Its value is “effectively induced apoptosis”.

Q: And the “Protein level of p53 and downstream proteins” value [5]?
A: Its value is “effectively increased the protein level of p53 and its downstream proteins”.

Q: What about the Cell internalization [6] of the same substance?
A: The Cell internalization was “internalization of the p300 PROTAC drug in a time-dependent manner”.

Q: What about the “Effect on PC-3 tumor growth” value ([7]; 5 mg/kg i.p. every 2 days for 18 days, n = 5 per group) of the same substance?
A: The value was “significant efficacy in vivo”.

Q: What about the “Efficacy relative to I-CBP112, PC-3 model” value ([7]; same dose, 5 mg/kg) of the same substance?
A: Its value is “better efficacy compared to small molecular p300/CBP inhibitor I-CBP112 at the same dose”.

Q: And the “Reduction of CBP in prostate cancer cells” value [8]?
A: Its value is “notably weaker compared to its effect on p300”.

Q: And the “Apoptosis induction, AR-positive and AR-negative cell lines” value [9]?
A: The value was “effectively induced apoptosis”.

Q: What about the “Binding of p300 to MDM2 in presence of drug” value [10] of the same substance?
A: The value was “significantly enhanced”.

Q: And the “Concentration eliminating the p300 protein” value ([11]; different prostate cancer cell lines)?
A: Its value is “under 1 μM”.

Q: What about the “p300 degradation in prostate cancer cells” value [11] of the same substance?
A: The value was “effectively degraded p300”.

Q: And the Colony formation [12]?
A: Its Colony formation is “effectively inhibited colony formation”.

Q: What about the “Effect on CWR22Rv1 tumor growth” value ([13]; 5 mg/kg i.p. every other day for 21 days, n = 5 per group) of the same substance?
A: The value was “significant efficacy in vivo”.

Q: And the “IHC of CWR22Rv1 tumors (p300, AR, Ki-67, TUNEL)” value ([13]; 5 mg/kg i.p., n = 5)?
A: Its value is “effectively degraded the p300, AR and Ki-67, and effectively induced the increase of tumor apoptosis”.

Q: What about the “Efficacy relative to comparator drugs, CWR22Rv1 model” value ([13]; all at 5 mg/kg i.p. every other day) of the same substance?
A: Its value is “better efficacy compared with I-CBP112, dCBP-1, and JQAD1”.

Q: For JQAD1 [reference compound], which “p300 degradation in prostate cancer cells” value [11] is on record?
A: Its value is “poor performance”.

Q: For “MDM2 N-terminal domain (domain or fragment)”, which Kd [14] is on record?
A: The Kd was 101 nM.

Q: With p300 CH1 domain (domain or fragment) as the substance, how does the Kd [14] read?
A: Its Kd is 78.3 nM.
